Reference: ChEMBL document CHEMBL3399928, “Design and synthesis of novel 2-(indol-5-yl)thiazole derivatives as xanthine oxidase inhibitors” (Bioorg Med Chem Lett, 2015)

Columns and labels:
[1] = Inhibition of butter milk Xanthine oxidase using xanthine as substrate preincubated for 3 mins by spectrophotometry
Method in brief: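 Buttermilk xanthine oxidase at 0.05 U/mL in 50 mM phosphate buffer with test compound; reaction started with 200 µM xanthine stock. Uric acid formation read at 293 nm, with linear Vmax over 5 min taken as initial velocity. Inhibition was calculated against the uninhibited rate, and IC50 was taken as the concentration giving 50% inhibition.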

[2] = Half life in rat liver microsomes; type: ADME
[3] = Cytotoxicity against primary rat hepatocytes; type: cell-based, Hepatocyte
[4] = Cmax in Sprague-Dawley rat at 10 mg/kg, po; type: ADME, organism-based; parameters: dose 10 mg/kg, route oral; conditions: in vivo
Method in brief: (§1)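 Single oral dose of 10 mg/kg in Sprague-Dawley rats; plasma followed over 24 h; Cmax, Tmax, AUC, half-life and bioavailability derived from the plasma profile; n = 3.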

[5] = AUC (0 to last) in Sprague-Dawley rat at 10 mg/kg, po; type: ADME, organism-based; parameters: time 0 - last, dose 10 mg/kg, route oral; conditions: plasma; method in brief: as §1
[6] = AUC (0 to last) in Sprague-Dawley rat at 2 mg/kg, iv; type: ADME, organism-based; parameters: dose 2 mg/kg, route intravenous, time 0 - last; conditions: plasma
Method in brief: (§2)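 Single intravenous dose of 2 mg/kg in Sprague-Dawley rats; AUC, half-life, clearance and Vd derived from the plasma profile; n = 3.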

[7] = AUC (0 to infinity) in Sprague-Dawley rat at 2 mg/kg, iv; type: ADME, organism-based; parameters: time infinity, dose 2 mg/kg, route intravenous; conditions: plasma; method in brief: as §2
[8] = Half life in Sprague-Dawley rat at 2 mg/kg, iv; type: ADME, organism-based; parameters: dose 2 mg/kg, route intravenous; conditions: in vivo; method in brief: as §2
[9] = Clearance in Sprague-Dawley rat at 2 mg/kg, iv; type: ADME, organism-based; parameters: dose 2 mg/kg, route intravenous; conditions: in vivo; method in brief: as §2
[10] = Volume of distribution in Sprague-Dawley rat at 2 mg/kg, iv; type: ADME, organism-based; parameters: dose 2 mg/kg, route intravenous; conditions: in vivo; method in brief: as §2
Rattus norvegicus = experiment: Inhibition of uric acid production in Sprague-Dawley rat at 10 mg/kg, po measured 1 hr post dose; type: functional
Method in brief: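 Male SD rats (about 200 g) received potassium oxonate 300 mg/kg i.p. in 0.8% carboxymethylcellulose. One hour later, compound at 10 mg/kg in PEG400/ethanol (2:1) was given orally, and blood was sampled 1 h after dosing. Plasma uric acid was scaled with the normal group as 100% and the oxonate control as 0% inhibition. ANOVA with Dunnett's post-test was used.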

[11] = AUC (0 to infinity) in Sprague-Dawley rat at 10 mg/kg, po; type: ADME, organism-based; parameters: time infinity, dose 10 mg/kg, route oral; conditions: plasma; method in brief: as §1
[12] = Tmax in Sprague-Dawley rat at 10 mg/kg, po; type: ADME, organism-based; parameters: dose 10 mg/kg, route oral; conditions: in vivo; method in brief: as §1
[13] = Half life in Sprague-Dawley rat at 10 mg/kg, po; type: ADME, organism-based; parameters: dose 10 mg/kg, route oral; conditions: in vivo; method in brief: as §1
[14] = Oral bioavailability in Sprague-Dawley rat at 10 mg/kg; type: ADME, organism-based; conditions: in vivo; method in brief: as §1
Plasma = experiment: Plasma concentration in Sprague-Dawley rat at 10 mg/kg, po; type: ADME, organism-based; parameters: dose 10 mg/kg, route oral; conditions: in vivo
Method in brief: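 Oral dose of 10 mg/kg in Sprague-Dawley rats; plasma concentration measured 1 h after administration.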

| Structure (SMILES) | IC50 [1] | half-life [2] | inhibition in vivo at 10 mg/kg (Rattus norvegicus) | also measured |
| --- | --- | --- | --- | --- |
| Cc1nc(-c2ccc3c(ccn3CC(C)C)c2)sc1C(=O)O | 110 nM | 0.458 h | – | – |
| Cc1nc(-c2ccc3c(c2)c(Cl)cn3CC(C)C)sc1C(=O)O | 5.7 nM | 0.103 h | – | – |
| Cc1nc(-c2ccc3c(c2)c(Cl)cn3C(C)C)sc1C(=O)O | 7.3 nM | 1.6 h | – | – |
| Cc1nc(-c2ccc3c(c2)c(Cl)c(C)n3CC(C)C)sc1C(=O)O | 16 nM | 0.11 h | – | – |
| Cc1nc(-c2ccc3c(c2)c([N+](=O)[O-])cn3C(C)C)sc1C(=O)O | 4.2 nM | 1.32 h | – | – |
| COCCn1cc([N+](=O)[O-])c2cc(-c3nc(C)c(C(=O)O)s3)ccc21 | 12 nM | – | – | – |
| Cc1nc(-c2ccc3c(c2)c(C#N)cn3CC(C)C)sc1C(=O)O | 5.5 nM | 1.76 h | – | CC50 [3]: 82000 nM |
| CC(C)n1cc(C#N)c2cc(-c3ncc(C(=O)O)s3)ccc21 | 4.4 nM | – | – | Cmax [4]: 940 ng/mL; AUC(0-t) [5]: 5390 ng·h/mL |
| CC(C)n1cc(C#N)c2cc(-c3nc(C(F)(F)F)c(C(=O)O)s3)ccc21 | 895 nM | – | – | – |
| COc1nc(-c2ccc3c(c2)c(C#N)cn3C(C)C)sc1C(=O)O | 90 nM | – | – | – |
| Cc1nc(-c2ccc3c(c2)c(C#N)cn3C(C)C)sc1C(=O)O | 3.5 nM | – | 60% | AUC(0-t) [6]: 12400 ng·h/mL; AUC(0-inf) [7]: 12500 ng·h/mL; half-life [8]: 4.37 h; clearance [9]: 2.69 mL/min/kg; Vd [10]: 0.635 L/kg; Cmax [4]: 3980 ng/mL; AUC(0-t) [5]: 47300 ng·h/mL; CC50 [3]: 200000 nM; AUC(0-inf) [11]: 52900 ng·h/mL; Tmax [12]: 6 h; half-life [13]: 7.95 h; bioavailability [14]: 84.3% |
| Cc1nc(-c2ccc3c(c2)c(C#N)c(C)n3C(C)C)sc1C(=O)O | 10.7 nM | – | 8.6% | – |
| Cc1nc(-c2ccc3c(c2)c(C#N)cn3C(C)CF)sc1C(=O)O (configuration not stated) | 4.9 nM | – | 22.3% | – |
| Cc1nc(-c2ccc3c(c2)c(C#N)cn3C(C)CO)sc1C(=O)O (configuration not stated) | 3 nM | – | 8.5% | – |
| COCC(C)n1cc(C#N)c2cc(-c3nc(C)c(C(=O)O)s3)ccc21 (configuration not stated) | 9 nM | – | 14.1% | – |
| Cc1nc(-c2ccc3c(c2)c(C#N)cn3CCS(C)(=O)=O)sc1C(=O)O | 12.3 nM | – | 0% | Cp (Plasma): < 20 ng/mL |
| CC(=O)NCCn1cc(C#N)c2cc(-c3nc(C)c(C(=O)O)s3)ccc21 | 5.6 nM | – | 0% | Cp (Plasma): < 20 ng/mL |
| Cc1nc(-c2ccc3c(c2)c(C#N)cn3CCNS(C)(=O)=O)sc1C(=O)O | 6 nM | – | 0% | – |
| Cc1nc(-c2ccc3c(c2)c(C#N)cn3Cc2ccccc2)sc1C(=O)O | 3.9 nM | – | 10% | – |
| Cc1nc(-c2ccc3c(c2)c(C#N)cn3Cc2ccc(F)cc2F)sc1C(=O)O | 8.6 nM | – | 16% | – |
| Cc1nc(-c2ccc(OCC(C)C)c(C#N)c2)sc1C(=O)O [FEBUXOSTAT] | 3.1 nM | 2.9 h | – | Cmax [4]: 16400 ng/mL; AUC(0-t) [5]: 61500 ng·h/mL |
